In the library only some 1.4% were active in any assay of this set; here they are far more common.
FXIIa inh 1536: factor XIIa (human) inhibition; P00748; purified FXIIa, Boc-QGR-AMC fluorogenic substrate, 2 h; inhibition, % at 5 µM; actives 0.3% (n = 220,000); AID 800; in the data active means inhibition above about 40%
Target sequence (P00748 20-372 limits assumed): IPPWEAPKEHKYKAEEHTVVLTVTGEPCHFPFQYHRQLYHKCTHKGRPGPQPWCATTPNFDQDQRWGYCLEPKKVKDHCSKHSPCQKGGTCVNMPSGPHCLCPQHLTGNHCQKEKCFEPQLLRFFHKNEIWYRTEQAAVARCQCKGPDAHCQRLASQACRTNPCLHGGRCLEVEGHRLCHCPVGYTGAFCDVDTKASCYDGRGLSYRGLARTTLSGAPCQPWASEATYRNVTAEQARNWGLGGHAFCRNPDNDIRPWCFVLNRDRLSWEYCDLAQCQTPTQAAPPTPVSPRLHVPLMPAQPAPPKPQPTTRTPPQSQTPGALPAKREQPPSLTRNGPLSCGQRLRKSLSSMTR
Target sequence (P00748 373-615 limits assumed): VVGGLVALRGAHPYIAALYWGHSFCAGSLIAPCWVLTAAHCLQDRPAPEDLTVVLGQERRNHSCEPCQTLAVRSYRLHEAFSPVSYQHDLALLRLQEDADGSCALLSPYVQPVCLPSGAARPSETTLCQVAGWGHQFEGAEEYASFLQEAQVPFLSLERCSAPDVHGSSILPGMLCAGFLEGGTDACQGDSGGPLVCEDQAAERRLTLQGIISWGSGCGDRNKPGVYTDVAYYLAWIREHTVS
Furin inhibitor: human furin inhibition; P09958; purified furin, fluorogenic substrate cleavage; inhibition, % at 20 µM or 30 µM; actives 0.061% (n = 220,000); AID 463115; in the data active means inhibition above about 25%
KLK5 inh: inhibitors of human kallikrein 5; Q9Y337; recombinant hK5, fluorogenic AMC substrate cleavage; inhibition, % at 5 µM; actives 0.59% (n = 210,000); AID 873;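 active means inhibition of 40% or more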
m-calpain inh: blocks pig calpain II enzyme activity; inhibition, % at 16 µM; actives 0.37% (n = 220,000); AID 1236; purified calpain II, fluorogenic peptide substrate, 30 min;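 active means inhibition above about 50%, limit read from the data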
thrombin 1536: thrombin (human) inhibition | alpha-thrombin, Boc-VPR-AMC fluorogenic substrate cleavage | actives 0.26% (n = 220,000) | inhibition, % at 5 µM;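 active means inhibition at or above 40%; inactive means inhibition below 40%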
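Test system: human alpha-thrombin protein / Dosing: one concentration per compound, 5 µM, with 0.2% DMSO / Medium: pH 7.5 Tris-saline with Tween 20 / Benchmarks: no-compound enzyme wells and no-enzyme blanks / Read-out basis: percent inhibition of thrombin substrate cleavage / Timing: reaction at room temperature / Measured by: fluorescence, ex 355 nm, em 460 nm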
FXIa inh: inhibitors of human coagulation factor XIa; P03951; inhibition, % at 5 µM; actives 0.14% (n = 220,000); purified FXIa, Boc-Glu-Ala-Arg-AMC fluorogenic substrate;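 active means inhibition of at least 40%; inactive means inhibition below 40%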;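 further: fluorescence of freed AMC excited at 355 nm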
Hits are given with their value.

For CC(C)(C#CCCCCC#CC(C)(C)[N+](C)(C)C)[N+](C)(C)C the results were FXIIa inh 1536 inactive, Furin inhibitor inactive, KLK5 inh inactive, m-calpain inh inactive, thrombin 1536 inactive and FXIa inh inactive.
`CCN(CC)c1ccc(N=Cc2c(O)n(-c3ccccc3C)c(=O)[nH]c2=O)cc1` gave FXIIa inh 1536 inactive, Furin inhibitor inactive, KLK5 inh inactive, m-calpain inh inactive, thrombin 1536 inactive and FXIa inh inactive.
Screening Clc1ccc(COC(Cn2ccnc2)c2ccc(Cl)cc2Cl)c(Cl)c1 (stereo not given) returned FXIIa inh 1536 inactive, Furin inhibitor inactive, KLK5 inh inactive, m-calpain inh 58, thrombin 1536 inactive and FXIa inh inactive.
For O=c1[nH]c(=S)[nH]c(O)c1CN1CCCCC1 the results were FXIIa inh 1536 inactive, Furin inhibitor inactive, KLK5 inh inactive, m-calpain inh inactive, thrombin 1536 inactive and FXIa inh inactive.
`Cc1ccc(CN2CCCC(C(=O)c3sccc3C)C2)o1` (stereo not given) gave FXIIa inh 1536 inactive, Furin inhibitor inactive, m-calpain inh inactive, thrombin 1536 inactive and FXIa inh inactive.
`Cc1ncc(CN2CCCC(C(=O)c3ccc(C(C)(C)C)cc3)C2)s1` (stereo not given) gave FXIIa inh 1536 63, Furin inhibitor inactive, KLK5 inh inactive, m-calpain inh inactive, thrombin 1536 inactive and FXIa inh inactive.
`O=C1NC2NC(=O)N([N+](=O)[O-])C2N1` (stereo not given) gave FXIIa inh 1536 inactive, Furin inhibitor inactive, KLK5 inh inactive, m-calpain inh inactive, thrombin 1536 inactive and FXIa inh inactive.
For O=C1C=Cc2ccccc2C1=O the results were FXIIa inh 1536 inactive, Furin inhibitor inactive, KLK5 inh inactive, m-calpain inh 60, thrombin 1536 inactive and FXIa inh inactive.
`Cn1cccc1/C=C1\C(=O)NC(=O)N(Cc2ccccc2Cl)C1=O` gave FXIIa inh 1536 inactive, Furin inhibitor inactive, KLK5 inh inactive, m-calpain inh inactive, thrombin 1536 inactive and FXIa inh 48.
CCCn1cc(CN2CCCC(C(=O)c3cccc(OC)c3)C2)c(C)n1 (stereo not given) was read as FXIIa inh 1536 75, Furin inhibitor inactive, KLK5 inh inactive, m-calpain inh inactive, thrombin 1536 inactive and FXIa inh inactive.
For O=C(NCc1ccccn1)c1ccccc1Cl the results were FXIIa inh 1536 inactive, Furin inhibitor inactive, KLK5 inh 61, m-calpain inh inactive, thrombin 1536 inactive and FXIa inh inactive.
`Brc1ccc(C2N3CCCN23)cc1` (stereo not given) gave FXIIa inh 1536 inactive, Furin inhibitor inactive, KLK5 inh inactive, m-calpain inh inactive, thrombin 1536 inactive and FXIa inh inactive.
Screening Cc1ccccc1-n1c(C)nc2sccc2c1=O returned FXIIa inh 1536 inactive, Furin inhibitor inactive, KLK5 inh inactive, m-calpain inh inactive, thrombin 1536 inactive and FXIa inh inactive.
`COc1ccccc1OP(=O)(Nc1cccnc1)Oc1ccccc1OC` gave FXIIa inh 1536 inactive, Furin inhibitor inactive, KLK5 inh inactive, m-calpain inh inactive, thrombin 1536 inactive and FXIa inh inactive.
COC(=O)c1ccc(C(C(=O)NC2CCCCC2)N(CCN2CCOCC2)C(=O)Cc2cccs2)cc1 (stereo not given) was read as FXIIa inh 1536 100, Furin inhibitor inactive, KLK5 inh inactive, m-calpain inh inactive, thrombin 1536 inactive and FXIa inh inactive.
Screening Cc1c(N=Nc2c(O)[nH]c(=S)[nH]c2=O)c(=O)n(-c2ccccc2)n1C returned FXIIa inh 1536 inactive, Furin inhibitor inactive, KLK5 inh inactive, m-calpain inh inactive, thrombin 1536 inactive and FXIa inh inactive.
COc1ccc(OCC(=O)N2CCN(Cc3ccc(SC)cc3)CC2)cc1 was read as FXIIa inh 1536 inactive, Furin inhibitor inactive, KLK5 inh inactive, m-calpain inh inactive, thrombin 1536 49 and FXIa inh inactive.
Screening CCOc1ccc(-n2c(O)c(N=Nc3c(C)n(C)n(-c4ccccc4)c3=O)c(=O)[nH]c2=O)cc1 returned FXIIa inh 1536 inactive, Furin inhibitor 25, KLK5 inh inactive, m-calpain inh inactive, thrombin 1536 inactive and FXIa inh inactive.
For CCOC(=O)C1CCCN(c2ccc([N+](=O)[O-])c3nonc23)C1 (stereo not given) the results were FXIIa inh 1536 inactive, Furin inhibitor inactive, m-calpain inh 60, thrombin 1536 inactive and FXIa inh inactive.
For Nc1ccncc1Cl the results were FXIIa inh 1536 inactive, Furin inhibitor inactive, KLK5 inh 41, m-calpain inh inactive, thrombin 1536 inactive and FXIa inh inactive.
Screening O=C(N/N=C/c1c(O)n(CCc2ccc(F)cc2)c(=O)[nH]c1=O)c1ccncc1 returned FXIIa inh 1536 inactive, Furin inhibitor inactive, KLK5 inh inactive, m-calpain inh inactive, thrombin 1536 inactive and FXIa inh inactive.
CC(=O)N1CN2CN(C(C)=O)CC(C(=O)c3ccc([N+](=O)[O-])cc3)(C2)C1 was read as FXIIa inh 1536 inactive, Furin inhibitor inactive, KLK5 inh inactive, m-calpain inh inactive, thrombin 1536 inactive and FXIa inh inactive.
Screening CC1CN=C(NCCc2ccccc2)S1 (stereo not given) returned FXIIa inh 1536 inactive, Furin inhibitor inactive, KLK5 inh inactive, m-calpain inh inactive, thrombin 1536 inactive and FXIa inh inactive.
O=C(c1cccn2c(=O)c3cc(Br)ccc3nc12)N1CCC2(CC1)OCCO2 was read as FXIIa inh 1536 inactive, Furin inhibitor inactive, KLK5 inh inactive, m-calpain inh inactive, thrombin 1536 inactive and FXIa inh 55.
For O=C(N/N=C/c1c(O)n(CCc2ccccc2)c(=O)[nH]c1=O)c1ccncc1 the results were FXIIa inh 1536 inactive, Furin inhibitor inactive, KLK5 inh inactive, m-calpain inh inactive, thrombin 1536 50 and FXIa inh inactive.
For CN(C)C(=O)Oc1ccc(-c2cn3cc(Cl)ccc3n2)cc1 the results were FXIIa inh 1536 inactive, Furin inhibitor inactive, KLK5 inh 44, m-calpain inh inactive, thrombin 1536 inactive and FXIa inh inactive.
Screening O=C(c1ccccc1)C1CCCN(Cc2nc(-c3cnccn3)no2)C1 (stereo not given) returned FXIIa inh 1536 inactive, Furin inhibitor inactive, KLK5 inh inactive, m-calpain inh inactive, thrombin 1536 inactive and FXIa inh inactive.
`Cn1c(O)c(C=NCCN2CCN(C(=O)Nc3ccccc3)CC2)c(=O)n(C)c1=O` gave FXIIa inh 1536 inactive, Furin inhibitor inactive, KLK5 inh inactive, m-calpain inh inactive, thrombin 1536 inactive and FXIa inh inactive.
Cc1ccccc1-n1c(O)c(C=Nc2ccc3c(c2)OCO3)c(=O)[nH]c1=O was read as FXIIa inh 1536 inactive, Furin inhibitor 27, KLK5 inh inactive, m-calpain inh inactive, thrombin 1536 inactive and FXIa inh inactive.
CC(=O)N1CN2CN(C(C)=O)CC(C(=O)c3ccccc3)(C2)C1 was read as FXIIa inh 1536 inactive, Furin inhibitor inactive, KLK5 inh 48, m-calpain inh inactive, thrombin 1536 inactive and FXIa inh inactive.

Assay outcomes as filed in PubChem BioAssay.
